Consider 77 molecules from ChEMBL document CHEMBL4602728, “6-Amino[1,2,5]oxadiazolo[3,4-b]pyrazin-5-ol Derivatives as Efficacious Mitochondrial Uncouplers in STAM Mouse Model of Nonalcoholic Steatohepatitis” (J Med Chem, 2020).

A value given as a limit tells only on which side of the number the result lay.

The first data set in a line: Cmax in C57BL/6 mouse at 10 mg/kg, po administered via gavage by LC/MS-MS analysis. The format is ADME, organism-based. More on the design: dose 10 mg/kg, route oral. The note with it: in vivo. Summed up:
(§1)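 Male C57BL/6 mice aged 9–12 weeks received a single 10 mg/kg oral gavage bolus. The vehicle was methylcellulose 90–91%, Tween 80 2–3% and DMSO 6–8% (v/v). Tail-tip blood was drawn into heparinized capillaries and spun at 2000g for 10 min. Plasma was extracted with acetonitrile:methanol (9:1) and quantified by LC–MS/MS against spiked plasma standards (1–100 ng). n = 3.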
`Oc1nc2nonc2nc1Nc1ccc2ccccc2c1` had a Cmax of 12.5 µM. That is a double-digit micromolar value. With `CCCCOc1ccc(Nc2nc3nonc3nc2O)cc1`, the highest level (Cmax) was 3.4 µM. This Cmax is about 3.7-fold lower than that of the molecule before. In turn, `CCCCc1ccc(Nc2nc3nonc3nc2O)cc1` registered a Cmax of 12 µM. On the same count and under the same terms, next, `CC(C)(C)c1ccc(Nc2nc3nonc3nc2O)cc1`: 22.3 µM.

Another data set can be described thus: Solubility of compound in PBS at pH 7.4. The format is physicochemical. The settings on record: buffer.
In turn, `Fc1cccc(Nc2nc3nonc3nc2Nc2ccccc2F)c1` had a solubility of less than 10 µM.

A short description of a further data set: Half life in C57BL/6 mouse at 10 mg/kg, po administered via gavage by LC/MS-MS analysis. The format is ADME, organism-based. The note with it: in vivo. In a few lines: as §1
Molecule `Oc1nc2nonc2nc1Nc1ccc2ccccc2c1` gave a half-life of 24 min. For the molecule `CCCCOc1ccc(Nc2nc3nonc3nc2O)cc1`, the half-life is 18 min. The same measure, in the same setting: next, `CCCCc1ccc(Nc2nc3nonc3nc2O)cc1`: 42 min.

`CC(C)(C)c1ccc(Nc2nc3nonc3nc2O)cc1`: the half-life was 36 min.

A short description of the next data set: Half life in Swiss albino mouse at 10 mg/kg, po administered via gavage by LC/MS-MS analysis. The settings on record: in vivo. The class given is ADME, organism-based. Summed up: (§2)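 Swiss Albino mice were given 10 mg/kg by oral gavage in a triturated Tween 80/0.5% (w/v) methylcellulose formulation, with three replicates per time point. Plasma was precipitated with acetonitrile containing telmisartan internal standard and analyzed by LC–MS/MS using transition m/z 286 → 125. Concentrations came from a standard curve (1–1000 ng/mL).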
In the case of `Oc1nc2nonc2nc1NC12CC3CC(CC(C3)C1)C2`, the half-life stood at 66 min.

The next data set in a line: Induction of mitochondrial uncoupling in rat L6 cells assessed as increase in oxygen consumption rate incubated for 90 mins by Seahorse XF analyzer based assay. The format is mitochondria, Mitochondria.
Details: not given
As for `O=[N+]([O-])c1cc(Nc2nc3nonc3nc2O)ccc1OC(F)(F)F`, the EC50 was 53.5 µM. Same read-out and setting: next, `Cc1cc(OC(F)(F)F)ccc1Nc1nc2nonc2nc1O`: 4.6 µM; `CC(C)(C#N)c1ccc(Nc2nc3nonc3nc2O)cc1`: 35.7 µM; `Oc1nc2nonc2nc1NC(c1ccccc1)c1ccccc1`: 38.3 µM. For `Oc1nc2nonc2nc1NCCC(F)(F)F`, the EC50 was 110 µM. On the same count and under the same terms, in the case of `Cc1ccc(CNc2nc3nonc3nc2O)cc1` it was 53.2 µM; in that of `Oc1nc2nonc2nc1Nc1ccc(OCCCC(F)(F)F)c(F)c1`, 4.2 µM. Same read-out and setting: in the case of `Cc1cc(Nc2nc3nonc3nc2O)ccc1OCC(F)(F)F` it was 7 µM; in that of `Oc1nc2nonc2nc1Nc1ccc2ccccc2c1`, 4 µM; in that of `CCCCCCc1ccc(Nc2nc3nonc3nc2O)c(F)c1`, 3.3 µM. Same read-out and setting: next, `Oc1nc2nonc2nc1Nc1ccc(C(F)(F)F)c(F)c1`: 11.6 µM; `Oc1nc2nonc2nc1NCc1ccc(OC(F)(F)F)cc1`: 13.4 µM; `Cc1cccc(C)c1Nc1nc2nonc2nc1O`: more than 100 µM. Turning to `Oc1nc2nonc2nc1Nc1cccc(OC(F)(F)F)c1`, the EC50 is 5.1 µM.

Consider `Oc1nc2nonc2nc1Nc1ccc(OCc2ccccc2)cc1`, for which the EC50 worked out at 2.4 µM. Consider `CCCCOc1ccc(Nc2nc3nonc3nc2O)cc1`, for which the concentration for a half-maximal effect (EC50) amounted to 3.7 µM. On to `Oc1nc2nonc2nc1Nc1cccc(C(F)(F)F)c1F`, for which the EC50 worked out at 4.9 µM. Still for that read-out and setting: in the case of `Oc1nc2nonc2nc1Nc1cccc(F)c1` it was 31.2 µM. Still for that read-out and setting: in the case of `Oc1nc2nonc2nc1Nc1cccc2ccccc12` it was 20.4 µM. Same read-out and setting: next, `Oc1nc2nonc2nc1Nc1ccc(F)cc1`: 38.6 µM; `Cc1ccc(Nc2nc3nonc3nc2O)cc1`: 51.9 µM.

With `CCCCCCc1ccc(Nc2nc3nonc3nc2O)cc1`, the EC50 was found to be 4.7 µM. With `Cc1cc(C)c(Nc2nc3nonc3nc2O)c(C)c1`, the EC50 came out at 113 µM.

On to `CCc1ccc(Nc2nc3nonc3nc2O)c(F)c1`, for which the EC50 stood at 6.7 µM. Same read-out and setting: next, `Oc1nc2nonc2nc1Nc1ccc(OC(F)(F)Cl)cc1`: 1.9 µM. On the same count and under the same terms, next, `Oc1nc2nonc2nc1Nc1ccccc1Cl`: 6.3 µM. On to `Oc1nc2nonc2nc1Nc1cccc(S(F)(F)(F)(F)F)c1`, for which the EC50 was determined as 3.7 µM.

Consider `Oc1nc2nonc2nc1Nc1ccc(S(F)(F)(F)(F)F)cc1`, for which the EC50 is 3.9 µM.

Regarding `Oc1nc2nonc2nc1Nc1ccc(OC(F)(F)F)cc1F`, the EC50 worked out at 2.3 µM. Same read-out and setting: next, `CCCCCCCCNc1nc2nonc2nc1O`: 3.4 µM.

For `Cc1ccc(C(F)(F)F)cc1Nc1nc2nonc2nc1O`, the EC50 worked out at 32.8 µM. In the case of `CCCCCc1ccc(Nc2nc3nonc3nc2O)c(F)c1`, the EC50 worked out at 1.5 µM. Turning to `CCCCc1ccc(Nc2nc3nonc3nc2O)c(F)c1`, the EC50 is 1.1 µM. Consider `Oc1nc2nonc2nc1Nc1ccccc1OC(F)(F)F`, for which the EC50 turned out to be 7.1 µM. On the same count and under the same terms, in the case of `Oc1nc2nonc2nc1Nc1ccc(OC(F)(F)F)cc1Cl` it was 1.4 µM; in that of `Oc1nc2nonc2nc1Nc1cc(C(F)(F)F)ccc1F`, 5.1 µM. Turning to `CC(=O)c1ccc(Nc2nc3nonc3nc2O)cc1`, the EC50 stood at 93.7 µM. On the same count and under the same terms, next, `Oc1nc2nonc2nc1Nc1cccc(C(F)(F)F)c1`: 13.3 µM; `Cc1ccc(Nc2nc3nonc3nc2O)cc1C`: 3 µM.

As to `Oc1nc2nonc2nc1Nc1ccc(C(F)(F)F)cc1`, the EC50 is 10.4 µM.

With `Oc1nc2nonc2nc1Nc1ccc(OC(F)F)cc1`, the EC50 was determined as 20.6 µM.

For `COc1cc(OC(F)(F)F)ccc1Nc1nc2nonc2nc1O`, the EC50 worked out at 3.8 µM. In the case of `CCc1cccc(Nc2nc3nonc3nc2O)c1`, the EC50 is 25.2 µM. On the same count and under the same terms, in the case of `Fc1cccc(Nc2nc3nonc3nc2Nc2ccccc2F)c1` it was 0.19 µM; in that of `Oc1nc2nonc2nc1Nc1ccc(C(O)(C(F)(F)F)C(F)(F)F)cc1`, 34 µM. Take `CCCCc1ccc(Nc2nc3nonc3nc2O)cc1`: the EC50 was found to be 2.1 µM. For `Oc1nc2nonc2nc1Nc1ccc(OCC(F)(F)F)c(F)c1`, the EC50 is 10.4 µM. With `CC(C)(C)c1ccc(Nc2nc3nonc3nc2O)cc1`, the EC50 stood at 3.9 µM. The same measure, in the same setting: in the case of `Oc1nc2nonc2nc1Nc1ccc(OC(F)(F)F)c(Cl)c1` it was 3 µM.

On to `Oc1nc2nonc2nc1Nc1ccc(OCC2CC2)c(C(F)(F)F)c1`, for which the 50% effective concentration (EC50) came to 1.8 µM. With `Oc1nc2nonc2nc1Nc1ccc(Cl)cc1`, the EC50 is 11.7 µM. Same read-out and setting: in the case of `CC(Nc1nc2nonc2nc1O)C12CC3CC(CC(C3)C1)C2` (stereo not drawn) it was 4.9 µM; in that of `CCc1ccc(Nc2nc3nonc3nc2O)cc1`, 10.7 µM; in that of `Oc1nc2nonc2nc1Nc1ccc2c(c1)OCO2`, 46.9 µM.

Turning to `Oc1nc2nonc2nc1Nc1ccccc1`, the EC50 amounted to 66.7 µM. For the molecule `CC(C)(C)c1cccc(Nc2nc3nonc3nc2O)c1`, the EC50 stood at 2.2 µM.

For `Oc1nc2nonc2nc1Nc1cc(F)cc(F)c1`, the EC50 worked out at 23.4 µM. For `Oc1nc2nonc2nc1Nc1ccc2c(c1)OC(F)(F)O2`, the EC50 amounted to 7.6 µM.

For `Oc1nc2nonc2nc1Nc1ccccc1C(F)(F)F`, the EC50 was determined as 10.6 µM.

For `Oc1nc2nonc2nc1Nc1ccc(C(F)(F)F)cc1F`, the EC50 was 2.6 µM.

With `Oc1nc2nonc2nc1Nc1ccc(OCCCC(F)(F)F)c(C(F)(F)F)c1`, the EC50 was 2.1 µM.

In the case of `Oc1nc2nonc2nc1Nc1ccc(OCC(F)(F)F)c(C(F)(F)F)c1`, the EC50 was determined as 4 µM. On the same count and under the same terms, next, `CCCCOc1cccc(Nc2nc3nonc3nc2O)c1`: 2.3 µM; `CC12CC3CC(C)(C1)CC(Nc1nc4nonc4nc1O)(C3)C2`: 2 µM; `Oc1nc2nonc2nc1Nc1ccc(OC(F)(F)C(F)F)cc1`: 7 µM.

For the molecule `Oc1nc2nonc2nc1Nc1ccc(OCC(F)(F)F)cc1`, the EC50 stood at 42.3 µM. Same read-out and setting: in the case of `Oc1nc2nonc2nc1NC12CC3CC(CC(C3)C1)C2` it was 7 µM; in that of `CCCCCc1ccc(Nc2nc3nonc3nc2O)cc1`, 2.4 µM; in that of `Oc1nc2nonc2nc1Nc1cc(C(F)(F)F)cc(C(F)(F)F)c1`, 4.5 µM. Still for that read-out and setting: in the case of `Oc1nc2nonc2nc1NC1C2CC3CC(C2)CC1C3` (stereo not drawn) it was 22.8 µM. With `Oc1nc2nonc2nc1Nc1ccc(OC(F)(F)F)c(F)c1`, the EC50 was determined as 2.9 µM. Regarding `Oc1nc2nonc2nc1Nc1cccc(F)c1F`, the EC50 came to 9.7 µM.

For `Oc1nc2nonc2nc1Nc1ccc(SC(F)(F)F)cc1`, the EC50 was 1.4 µM. Still for that read-out and setting: in the case of `Oc1nc2nonc2nc1NCCc1ccccc1` it was 65.5 µM; in that of `COc1cccc(Nc2nc3nonc3nc2O)c1`, 75.4 µM; in that of `Oc1nc2nonc2nc1Nc1ccccc1F`, 12.5 µM. For the molecule `Oc1nc2nonc2nc1Nc1cccc(OCc2ccc(C(F)(F)F)cc2)c1`, the EC50 turned out to be 3 µM.

A short description of another data set: Cmax in Swiss albino mouse at 10 mg/kg, po administered via gavage by LC/MS-MS analysis. Set-up: dose 10 mg/kg, route oral. The note with it: in vivo. The format is ADME, organism-based. Summed up:
as §2
On to `Oc1nc2nonc2nc1NC12CC3CC(CC(C3)C1)C2`, for which the Cmax came to 18 µM.

Usually Cmax stands for the maximum level reached in the sampled fluid or tissue. The term solubility denotes the concentration that dissolves in the medium under given conditions. The half-life is how long it takes for the measured level to halve. Usually EC50 stands for the concentration needed to bring the measured effect to its halfway point.
